Assay results reported in the M2OR odorant receptor database.

Target: T1, UniProt E9Q9Z6
T1 sequence (whole entry): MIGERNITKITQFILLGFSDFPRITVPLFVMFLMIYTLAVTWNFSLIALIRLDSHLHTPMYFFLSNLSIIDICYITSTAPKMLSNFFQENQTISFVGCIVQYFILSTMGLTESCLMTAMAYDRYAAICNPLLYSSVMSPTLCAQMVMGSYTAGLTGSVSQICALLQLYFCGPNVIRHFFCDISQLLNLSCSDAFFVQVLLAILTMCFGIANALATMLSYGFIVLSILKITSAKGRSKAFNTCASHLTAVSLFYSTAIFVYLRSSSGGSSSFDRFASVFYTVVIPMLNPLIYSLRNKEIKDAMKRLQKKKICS
Conditions: stereoisomer not certain
In short: (§1)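 Whether a receptor–molecule pair is responsive (active) rests on the original authors' judgment that its measured signal was statistically different from baseline. Pairs without that judgment are non-responsive (inactive). Sources used varied assay methods, commonly transient luciferase assays in mammalian cell lines.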
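Note: active if original authors judged signal statistically different from baseline.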

Odorant receptor agonist call, inactive:
CCC(=O)OCC(C)(C)OC(C)C1CCCC(C)(C)C1 (stereo not drawn), CCCCCCCC(=O)CCCCCCC, O=C1CCCCCCCCC1, O=C1CCCCCCCCCC1, O=C1CCCCCC=CCCCCCCCCO1, C1CCCCCCCCCCCCCC1, CC1C(C)(C)C2=C(C(=O)CCC2)C1(C)C (stereo not drawn)

Odorant receptor agonist call, active:
CC1CC=CCCCCCCCCC(=O)C1 (stereo not drawn), CCCCCCCCCCCCCC(C)=O, O=C1C=CCCCCCCCCCCCCO1, CC1CCCCCCCCCCCC(=O)C1 (stereo not drawn), O=C1CCCCCCCCCCCCCC1, CC1CCCCCCCCCCCCC(=O)C1 (stereo not drawn), OC1CCCCCCCCCCCCCC1, O=C1CCCC=CCCCCCCCCCC1, O=C1CCCCCCC=CCCCCCCC1, CC(=O)c1c(C)c([N+](=O)[O-])c(C(C)(C)C)c([N+](=O)[O-])c1C

Target: T2, UniProt E9QAT7
T2 sequence (whole entry): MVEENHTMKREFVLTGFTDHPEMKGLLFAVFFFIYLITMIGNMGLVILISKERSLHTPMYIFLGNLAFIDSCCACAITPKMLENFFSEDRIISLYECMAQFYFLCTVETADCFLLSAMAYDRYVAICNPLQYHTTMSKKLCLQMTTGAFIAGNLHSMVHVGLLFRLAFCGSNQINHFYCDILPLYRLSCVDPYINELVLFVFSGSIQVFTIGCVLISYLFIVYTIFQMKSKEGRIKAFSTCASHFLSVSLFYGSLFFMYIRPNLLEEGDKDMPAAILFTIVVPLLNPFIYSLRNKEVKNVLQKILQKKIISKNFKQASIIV
Conditions: stereoisomer not certain
In short: as §1

Odorant receptor agonist call, active:
CC1=NC(C)C(C)S1 (stereo not drawn), Cc1cnc(C)c(C)n1, CCc1cnc(C)c(C)n1, Cc1cncc(C)n1, CCc1nccnc1OC

Odorant receptor agonist call, inactive:
CCc1nccnc1C(C)=O, Cc1cnccn1, CCc1nccnc1C, CC(=O)c1nccnc1C, CC(=O)c1cnccn1, C=Cc1cnccn1, Cc1nccnc1C, CC1CCc2nccnc21 (stereo not drawn), COc1nccnc1CC(C)C, COC1=C(C)OC(C)C1=O (stereo not drawn), Cc1cnc(C)cn1
